# NR2E3 ag-1 = agonists of human NR2E3 nuclear receptor; Q9Y5X4; CHO-S Gal4-NCOR/VP16-NR2E3 two-hybrid, luciferase; inhibition of corepressor binding, % at 3.98 µM; actives 0.35% (n = 360,000); AID 602229;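 active = inhibition above the mean of all tested compounds plus 3 SD, cut at about 70% in these data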;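 also: 0% = DMSO with NR2E3 transfected cells and 100% = cells lacking NR2E3 construct; higher means lower luciferase signal from less NR2E3 corepressor binding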
# Target sequence (Q9Y5X4 whole entry, looked up, the tested form may be a part): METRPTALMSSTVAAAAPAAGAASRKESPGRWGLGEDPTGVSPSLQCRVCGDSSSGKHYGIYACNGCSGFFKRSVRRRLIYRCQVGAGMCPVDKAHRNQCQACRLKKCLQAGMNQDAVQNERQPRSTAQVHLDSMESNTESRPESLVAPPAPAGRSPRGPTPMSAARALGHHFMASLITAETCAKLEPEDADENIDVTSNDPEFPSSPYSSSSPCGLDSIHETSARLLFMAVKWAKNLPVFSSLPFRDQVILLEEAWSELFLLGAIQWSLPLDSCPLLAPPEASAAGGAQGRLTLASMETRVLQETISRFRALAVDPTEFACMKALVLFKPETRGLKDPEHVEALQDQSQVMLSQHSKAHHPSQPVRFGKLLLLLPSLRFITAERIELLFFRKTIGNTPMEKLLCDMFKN
# NR2E3 ag-2 = NR2E3 (human) agonism | Q9Y5X4 | GST-NR2E3/biotin-RetCOR TR-FRET, 1536-well | inhibition of corepressor binding, % at 4.78 µM | actives 0.12% (n = 320,000) | AID 2300;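 active = percent inhibition above the cutoff of mean plus 3 SD of all tested compounds, set per screening campaign, cut at about 20% in these data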;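 also: 0% = DMSO wells and 100% = biotin wells as full block of FRET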
#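 System: GST-tagged NR2E3 plus biotinylated RetCOR corepressor; Buffer or medium: pH 7.5 Tris-based buffer; Probe or stimulus: RetCOR corepressor, biotinylated, 7 nM; Doses: compound at 4.8 µM, single dose; Schedule: 5 h incubation at 4 °C; Technique: time-resolved FRET; Evaluation: percent inhibition of TR-FRET ratio; Replication: one well per compound, singlicate testing.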
# FXN GAA850 act = activators of GAA850 frataxin (FXN) promoter; HEK293 lucGAA850 FXN promoter luciferase reporter, 24 h; percent of 10 µM SAHA response; actives 0.56% (n = 360,000); AID 540364; activation, % at 6 µM;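 active = activation above the average of all compounds screened plus 3 SD, cutoff fixed separately per campaign, cut at about 7.5% in these data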;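 also: 0% = DMSO wells and 100% = 10 µM SAHA wells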
# T cell HTS = T cell immune modulators affecting CD8 T cell-vesicle binding; 2C CD8+ T cell-vesicle binding, flow cytometry; active compounds read low; response (vesicle binding), % at 7 µM; actives 0.068% (n = 330,000); AID 2052;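 active = response, share of CD8 T cells binding vesicles, and their 90th percentile fluorescence all below set limits, cut at about 80% in these data, passing the limit was not always enough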;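 also: values below 100% mean blocked vesicle binding to the CD8+ T cells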
#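 Incubation: binding step 1.5 h, 37 °C, antibody labelling 20 min, ice; system: murine 2C transgenic CD8+ T lymphocytes; technique: cytometric PE anti-B7-1 and Alexa647 anti-CD8 signals after 1% paraformaldehyde fixation; also added: QL9-charged Drosophila Ld/ICAM-1/B7-1 vesicles; control set: naked versus QL9-loaded vesicles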
# Myeloid diff MLP = promotes myeloid progenitor differentiation; calls only at 10 µM; actives 1% (n = 360,000); AID 624256; ER-HoxA9 myeloid progenitors, lysozyme-GFP differentiation, flow cytometry;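 active = normalized GFP-positive differentiation at or above the plate's own cutoff, the solvent-only control mean plus 3 SD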;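 also: cells exposed to compound for four days before flow analysis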
# Numbers without * were called inactive; i = inactive; ? = inconclusive; nt = not tested or not shown; + = active, no number. A selection: hits, their analogues and other compounds. The true share with any hit is near 2%.
SMILES,NR2E3 ag-1,NR2E3 ag-2,FXN GAA850 act,T cell HTS,Myeloid diff MLP
Cn1c(-c2ccccc2[N+](=O)[O-])[n+](C)c2ccccc21,-7.7,-2.7,-0.9,271.0,+
COC(=O)Nc1ccc2c(c1)N(C(=O)CCCl)c1ccccc1S2,-7.1,nt,1.7,207.2,+
COCCn1c(NC(=S)NC(=O)C23CC4CC(CC(C4)C2)C3)cc(=O)[nH]c1=O,-248.6,0.4,12.0*,172.6,i
CC1(C(=O)NCc2cccc(Cl)c2)Cc2c(-c3ccc4c(c3)OCO4)ccnc2O1 (stereo not given),-21.9,nt,-2.4,nt,i
CCN(C(=O)C1CCCN1S(=O)(=O)c1ccc2c(c1)n(C)c(=O)c(=O)n2C)c1ccccc1 (stereo not given),9.1,-2.8,-0.3,32.3*,i
CCC1Nc2ccccc2-c2nnc(SC)nc2O1 (stereo not given),-18.8,-2.7,1.7,591.5,i
CC1Nc2ccc(C(=O)NC3CCCCC3)cc2NC1=O (stereo not given),7.5,3.8,1.1,361.2,+
COc1ccc(-c2cc(=O)c3cc(OC)ccc3[nH]2)cc1,-120.0,-0.3,0.9,421.2,+
CC[C@H](C)[C@@H](CNC)NC[C@@H](Cc1ccc(O)cc1)NCC(C)(C)C,-0.7,0.2,-2.3,251.7,i
CCCCCCCCN1C(=O)[C@H](CC(=O)N2CCC(c3ccccc3)CC2)C[C@@]2(C(=O)OC)CCCCC=C12,15.8,nt,nt,nt,i
Oc1ccc(N=Nc2cccc(C(F)(F)F)c2)cc1C=Nc1ccc(N2CCOCC2)cc1,-1.5,-4.2,1.9,0.0*,nt
Cc1ccc(C)c2nc3sc(C(=O)N4CCCc5ccccc54)c(N)c3cc12,-7.9,-3.6,0.7,i,+
CC(NC(=O)Nc1ccccc1O)(C(F)(F)F)C(F)(F)F,36.9,-3.0,2.3,299.7,+
CCOc1ccc(CN(C)CC(=O)Nc2ccc([N+](=O)[O-])cc2Cl)cc1,-30.3,0.0,2.6,0.0,+
CC(C)CCn1c(CN2CCN(c3cccc(Cl)c3)CC2)nc2c1c(=O)n(C)c(=O)n2C,-5.7,0.4,-0.7,520.8,+
O=C(CN(Cc1ccccc1Cl)C(=O)c1csnn1)NCc1ccc2c(c1)OCO2,-12.9,0.4,0.3,477.3,i
C=CCc1cccc2ccc(=O)oc12,-18.5,-0.1,-0.8,265.2,+
Nc1ccc2c3c(ccc([N+](=O)[O-])c13)CC2,-40.7,nt,0.5,nt,i
COC(=O)c1ccc2c(=O)n(-c3ccc(OC)cc3)c(=S)[nH]c2c1,0.0,-3.3,0.1,209.7,+
CN1C(=O)N(S(=O)(=O)c2ccc(F)c(F)c2F)C(=O)C1(C)C,-5.5,-4.3,-0.8,719.4,+
Cc1cccc(NC(=O)CN(C)C(C)C(=O)Nc2ccc(S(=O)(=O)N3CCCC3)cc2)c1C (stereo not given),8.5,nt,-0.1,nt,i
Cc1cccc(-n2ncc3c(NCc4ccccc4)ncnc32)c1,-130.7,6.3,-3.2,0.0,+
O=C(NCCc1ccccc1F)c1cccc2cccnc12,-140.7,3.0,6.9,304.7,+
C=CCC[C@@H](Cc1ccc(F)cc1)C(=O)OC[C@H](C)NC(=O)[C@@H](CC=C)CC(=O)N[C@@H](CO)Cc1ccccc1,-19.7,nt,-3.5,i,i
Cc1noc(C)c1CSCC(=O)Nc1cc(S(=O)(=O)N2CCCCC2)ccc1OC(C)C,-22.0,1.8,4.4,212.5,i
SMILES,NR2E3 ag-1,NR2E3 ag-2,FXN GAA850 act,T cell HTS,Myeloid diff MLP
Cc1c(C)n(CCc2ccccc2)c2ncnc(NCCCO)c12,-136.4,-1.9,2.8,135.3,i
O=C(Nc1ccccc1)N1CCc2c([nH]c3ccccc23)C1C(F)(F)F (stereo not given),-8.9,-0.3,-1.0,31.6*,i
c1ccc(NC2=Nc3ccccc3CS2)cc1,-107.1,3.2,7.2,233.5,+
CN(C(=O)c1cccc(NC(=O)Cc2ccc(NC(=O)C3CCN(C(=O)CCc4ccccc4)CC3)cc2)c1)C1CCC1,-31.1,nt,-0.3,nt,i
COc1ccccc1CCNC(=O)Cn1ccc2cc(S(=O)(=O)N3CCC(C)CC3)ccc21,-4.0,-6.4,-4.5,542.5,+
CS(=O)(=O)N(CC(=O)N1CCCC1)Cc1ccc(Cl)c(Cl)c1,-25.5,1.5,-1.6,261.3,i
O=C1OC(c2ccccc2)(c2ccc3cc(O)ccc3c2)c2ccccc21 (stereo not given),20.1,nt,-0.5,nt,+
C=CCOc1cccc(C2C(C(=O)c3ccc(C)o3)=C(O)C(=O)N2c2nccs2)c1 (stereo not given),-5.5,12.1,1.0,137.6,+
C/C(CC(=O)Nc1ccc2c(c1)OCCO2)=N\NC(=O)COc1cccc(C)c1,-9.2,-0.6,0.3,571.8,+
O=C(CCS(=O)(=O)c1ccc(F)cc1)Nc1ccc(N2CCN(Cc3ccccc3)CC2)cc1,-23.1,-4.2,1.5,562.1,i
Cc1sc2nc(COC(=O)c3ccc(N4CCCC4)c([N+](=O)[O-])c3)[nH]c(=O)c2c1C,-9.5,-1.2,1.1,237.1,+
C=CCN1C(=O)S/C(=C/c2ccsc2)C1=O,9.8,-4.0,3.9,351.3,i
Cc1ccc(NC(=O)/C=C/c2ccc3c(c2)OCO3)nc1,-48.2,1.0,4.7,283.1,+
COc1ccccc1/C=N/Nc1cc(C)nc(N2CCOCC2)n1,-0.3,4.2,0.8,651.9,i
COc1ccc2oc(=O)c(-c3csc(Nc4cccc(O)c4)n3)cc2c1,-66.6,-0.3,3.1,0.0*,i
CCOC(=O)c1cnc2c(C)cccc2c1NCc1ccco1,-5.1,-0.1,4.3,293.9,+
Cc1ccc(Nc2nc(N)nc(N)c2N=O)cc1Cl,34.7,nt,nt,nt,?
Cc1ccc(C)n1-c1cccc(C(=O)O)c1,nt,32.7*,nt,575.0,nt
CCN(CC)C1=C(Cl)C(=O)C(Cl)C12OCCO2 (stereo not given),-8.0,-0.9,0.1,i,i
Cc1ccc(Cl)cc1NC(=O)CCN1C(=O)C2C3CCC(C3)C2C1=O (stereo not given),-22.5,2.7,-0.6,241.6,i
O=S(N1CCc2ccccc21)C12CC3CC(CC(C3)C1)C2 (stereo not given),-29.8,-0.4,0.4,968.8,+
CC(=O)Nc1ccc(NS(=O)(=O)c2ccc3[nH]c(=O)[nH]c3c2)cc1,24.9,0.4,0.3,327.9,+
O=C(O)COc1ccccc1/C=C1\C(=O)Nc2ccc(Br)cc21,-15.1,-2.6,0.5,464.1,i
COc1ccc(/C=C/C=C2\NC(=S)NC2=O)cc1,1.3,-2.8,1.1,342.6,+
COc1cccc(Nc2nc(C(N)c3ccccc3)cs2)n1 (stereo not given),-7.2,nt,-3.1,nt,+

# Screening data from PubChem BioAssay.
